Experimental data from ChEMBL document CHEMBL2203085, “Modification of a promiscuous inhibitor shifts the inhibition from γ-secretase to FLT-3” (Bioorg Med Chem Lett, 2012).
pIC50: −log10 of the molar value.

Key:
H4 [1] = test: Cytotoxicity against human H4 cells at 40 uM; type: cell-based; conditions: h4, 40 µM
Method in brief: (§1)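 H4 APP#9 cells were used for cell-based toxicity testing, and toxicity was scored as yes or no at each concentration tested.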

Gamma-secretase = test: Inhibition of gamma secretase in human H4 cells expressing APP695 assessed as inhibition of Abeta42 production after 20 to 24 hrs by liquid phase electrochemiluminescence assay; type: cell-based
Method in brief: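 Aβ42 generation in H4 APP#9 cells was quantified by a previously described liquid-phase electrochemiluminescence (LPECL) assay of the Aβ42 isoform as the read-out of γ-secretase inhibition.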

H4 [2] = test: Cytotoxicity against human H4 cells at 80 uM; type: cell-based; conditions: h4, 80 µM; method in brief: as §1
[3] = biological target: Protein kinase C beta type (Homo sapiens) (UniProt P05771); test: Inhibition of human recombinant PKCbeta2 using CKRREILSRRPSYRK as substrate assessed as residual activity at 1 uM after 15 mins relative to staurosporine
Method in brief: (§2)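 Part of a 50-kinase panel screen at a single concentration. Residual activity is given as percent of control specific activity, calculated as (measured specific activity/control specific activity) × 100, with staurosporine as the control. The kinase-specific details are in the supplementary data.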

[4] = biological target: Receptor-type tyrosine-protein kinase FLT3 (Homo sapiens) (UniProt P36888); test: Inhibition of human recombinant FLT3 expressed in insect cells using Ulight-CAGAGAIETDKEYYTVKD as substrate assessed as residual activity at 1 uM after 90 mins relative to staurosporine; method in brief: as §2
[5] = biological target: Fibroblast growth factor receptor 2 (Homo sapiens) (UniProt P21802); test: Inhibition of human recombinant FGFR2 using Ulight-CAGAGAIETDKEYYTVKD as substrate assessed as residual activity at 1 uM after 15 mins relative to staurosporine; method in brief: as §2
[6] = biological target: Cyclin-dependent kinase 2/cyclin A (Homo sapiens) (UniProt P24941+P20248+P78396); test: Inhibition of human recombinant CDK2/cyclin A using Ulight-CFFKNIVTPRTPPPSQGK-amide as substrate assessed as residual activity at 1 uM after 30 mins relative to staurosporine; type: protein-complex assay; method in brief: as §2
[7] = biological target: RAC-alpha serine/threonine-protein kinase (Homo sapiens) (UniProt P31749); test: Inhibition of human recombinant AKT1 expressed in insect cells using CKRREILSRRPSYRK as substrate assessed as residual activity at 1 uM after 60 mins relative to staurosporine; method in brief: as §2
[8] = biological target: Dual specificity mitogen-activated protein kinase kinase 6 (Homo sapiens) (UniProt P52564); test: Inhibition of human recombinant MKK6 using inactive p38alpha as substrate assessed as residual activity at 1 uM after 10 mins relative to staurosporine; method in brief: as §2
[9] = biological target: Tyrosine-protein kinase JAK3 (Homo sapiens) (UniProt P52333); test: Inhibition of human recombinant JAK3 using Ulight-CAGAGAIETDKEYYTVKD as substrate assessed as residual activity at 1 uM after 60 mins relative to staurosporine; method in brief: as §2
Chain of Tyrosine-protein kinase JAK3 (Homo sapiens) (P52333 whole entry): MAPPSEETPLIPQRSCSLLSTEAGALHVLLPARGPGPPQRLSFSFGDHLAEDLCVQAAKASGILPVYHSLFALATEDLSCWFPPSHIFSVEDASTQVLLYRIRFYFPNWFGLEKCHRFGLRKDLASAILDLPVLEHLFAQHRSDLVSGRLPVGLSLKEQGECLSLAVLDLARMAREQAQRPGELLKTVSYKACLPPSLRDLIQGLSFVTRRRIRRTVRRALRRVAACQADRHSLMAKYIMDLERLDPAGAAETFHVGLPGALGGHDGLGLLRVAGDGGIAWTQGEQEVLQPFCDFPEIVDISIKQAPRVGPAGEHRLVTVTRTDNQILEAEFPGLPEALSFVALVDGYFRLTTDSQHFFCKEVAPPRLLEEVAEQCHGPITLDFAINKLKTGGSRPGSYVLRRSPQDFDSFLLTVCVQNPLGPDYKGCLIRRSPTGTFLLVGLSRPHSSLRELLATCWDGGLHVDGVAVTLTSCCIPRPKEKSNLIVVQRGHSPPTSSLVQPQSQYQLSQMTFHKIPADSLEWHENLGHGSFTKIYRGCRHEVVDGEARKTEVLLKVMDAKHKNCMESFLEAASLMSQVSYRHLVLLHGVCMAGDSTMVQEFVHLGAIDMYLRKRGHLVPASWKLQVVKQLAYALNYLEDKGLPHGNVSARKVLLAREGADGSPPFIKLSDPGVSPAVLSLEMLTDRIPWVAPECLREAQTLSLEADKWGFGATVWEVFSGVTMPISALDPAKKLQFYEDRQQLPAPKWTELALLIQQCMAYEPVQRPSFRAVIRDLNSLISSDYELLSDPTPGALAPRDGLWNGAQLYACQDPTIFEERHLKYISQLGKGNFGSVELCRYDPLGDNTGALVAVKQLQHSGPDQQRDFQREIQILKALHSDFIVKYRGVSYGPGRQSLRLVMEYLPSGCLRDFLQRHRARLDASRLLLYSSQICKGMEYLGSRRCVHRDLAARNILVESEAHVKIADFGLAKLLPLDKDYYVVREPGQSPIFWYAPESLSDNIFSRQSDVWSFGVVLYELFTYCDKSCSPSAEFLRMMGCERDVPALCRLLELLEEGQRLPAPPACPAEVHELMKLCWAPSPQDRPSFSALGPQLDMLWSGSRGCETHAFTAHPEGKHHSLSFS

[10] = biological target: Serine/threonine-protein kinase PLK1 (Homo sapiens) (UniProt P53350); test: Inhibition of human recombinant PLK1 using Ulight-FLGFTYVAP as substrate assessed as residual activity at 1 uM after 60 mins relative to staurosporine; method in brief: as §2
H4 [11] = test: Selectivity ratio of IC50 for gamma secretase in human H4 cells to IC50 for human recombinant FLT3; type: cell-based
[12] = biological target: Epidermal growth factor receptor (Homo sapiens) (UniProt P00533); test: Inhibition of human recombinant EGFR expressed in insect cells using Ulight-CAGAGAIETDKEYYTVKD as substrate assessed as residual activity at 1 uM after 15 mins relative to staurosporine; method in brief: as §2
[13] = biological target: Serine/threonine-protein kinase PAK 4 (Homo sapiens) (UniProt O96013); test: Inhibition of human recombinant PAK4 expressed in insect cells using Ulight-RRRSLLE as substrate assessed as residual activity at 1 uM after 30 mins relative to staurosporine; method in brief: as §2
Homo sapiens = species: Homo sapiens; test: Inhibition of human recombinant PKA expressed in Escherichia coli using Ulight-RRRSLLE as substrate assessed as residual activity at 1 uM after 10 mins relative to staurosporine; method in brief: as §2
[14] = biological target: Aurora kinase A (Homo sapiens) (UniProt O14965); test: Inhibition of human recombinant Aurora A expressed in Sf21 cells using Ulight-RRRSLLE as substrate assessed as residual activity at 1 uM after 15 mins relative to staurosporine; method in brief: as §2
[15] = biological target: Serine/threonine-protein kinase 26 (Homo sapiens) (UniProt Q9P289); test: Inhibition of human recombinant MST4 using Ulight-TM- PKC as substrate assessed as residual activity at 1 uM after 30 mins relative to staurosporine; method in brief: as §2
[16] = biological target: Glycogen synthase kinase-3 alpha (Homo sapiens) (UniProt P49840); test: Inhibition of human recombinant GSK3alpha using Ulight-CFFKNIVTPRTPPPSQGK-amide as substrate assessed as residual activity at 1 uM after 60 mins relative to staurosporine; method in brief: as §2
[17] = biological target: Serine/threonine-protein kinase Nek2 (Homo sapiens) (UniProt P51955); test: Inhibition of human recombinant NEK2 expressed in insect cells using Ulight-FLGFTYVAP as substrate assessed as residual activity at 1 uM after 60 mins relative to staurosporine; method in brief: as §2
Danio rerio = species: Danio rerio; test: Toxicity against zebra fish embryo assessed as developmental delay at 20 uM incubated from 4 hrs to 48 hrs post fertilization by microscopic analysis; type: organism-based; conditions: zebrafish, in vivo
Method in brief: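 Zebrafish embryos were collected and kept in E2 medium at 28 °C. Compound was added at 4–5 hpf at 5 or 20 µM alongside untreated controls. Phenotypes were compared with controls at 48 hpf.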

[18] = biological target: Inhibitor of nuclear factor kappa-B kinase subunit alpha (Homo sapiens) (UniProt O15111); test: Inhibition of human recombinant IKKalpha expressed in Sf21 cells using + Ulight-IkappaB-alpha as substrate assessed as residual activity at 1 uM after 30 mins relative to staurosporine; method in brief: as §2
Chain of Inhibitor of nuclear factor kappa-B kinase subunit alpha (Homo sapiens) (O15111 whole entry): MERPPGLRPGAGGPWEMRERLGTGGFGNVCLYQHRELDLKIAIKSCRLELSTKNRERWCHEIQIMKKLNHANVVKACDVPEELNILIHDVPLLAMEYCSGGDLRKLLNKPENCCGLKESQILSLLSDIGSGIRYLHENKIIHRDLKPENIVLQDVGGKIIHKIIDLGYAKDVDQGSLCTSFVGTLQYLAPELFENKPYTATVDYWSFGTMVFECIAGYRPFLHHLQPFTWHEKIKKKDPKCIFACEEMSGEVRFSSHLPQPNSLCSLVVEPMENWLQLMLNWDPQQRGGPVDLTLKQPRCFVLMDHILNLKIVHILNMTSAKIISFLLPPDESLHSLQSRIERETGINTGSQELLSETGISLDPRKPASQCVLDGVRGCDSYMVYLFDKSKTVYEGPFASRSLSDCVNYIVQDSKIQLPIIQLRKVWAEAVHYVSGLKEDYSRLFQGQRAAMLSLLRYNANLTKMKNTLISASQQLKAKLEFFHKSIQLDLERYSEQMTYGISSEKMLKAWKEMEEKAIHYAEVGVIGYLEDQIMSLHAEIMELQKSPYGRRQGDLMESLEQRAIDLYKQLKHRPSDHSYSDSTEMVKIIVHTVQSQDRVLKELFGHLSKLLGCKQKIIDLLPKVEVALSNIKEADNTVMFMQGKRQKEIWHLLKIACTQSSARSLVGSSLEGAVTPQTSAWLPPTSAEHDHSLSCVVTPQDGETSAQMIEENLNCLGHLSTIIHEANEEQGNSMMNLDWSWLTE

[19] = biological target: Hepatocyte growth factor receptor (Homo sapiens) (UniProt P08581); test: Inhibition of human recombinant cMET expressed in insect cells using Ulight-CAGAGAIETDKEYYTVKD as substrate assessed as residual activity at 1 uM after 60 mins relative to staurosporine
Chain of Hepatocyte growth factor receptor (Homo sapiens) (P08581 whole entry): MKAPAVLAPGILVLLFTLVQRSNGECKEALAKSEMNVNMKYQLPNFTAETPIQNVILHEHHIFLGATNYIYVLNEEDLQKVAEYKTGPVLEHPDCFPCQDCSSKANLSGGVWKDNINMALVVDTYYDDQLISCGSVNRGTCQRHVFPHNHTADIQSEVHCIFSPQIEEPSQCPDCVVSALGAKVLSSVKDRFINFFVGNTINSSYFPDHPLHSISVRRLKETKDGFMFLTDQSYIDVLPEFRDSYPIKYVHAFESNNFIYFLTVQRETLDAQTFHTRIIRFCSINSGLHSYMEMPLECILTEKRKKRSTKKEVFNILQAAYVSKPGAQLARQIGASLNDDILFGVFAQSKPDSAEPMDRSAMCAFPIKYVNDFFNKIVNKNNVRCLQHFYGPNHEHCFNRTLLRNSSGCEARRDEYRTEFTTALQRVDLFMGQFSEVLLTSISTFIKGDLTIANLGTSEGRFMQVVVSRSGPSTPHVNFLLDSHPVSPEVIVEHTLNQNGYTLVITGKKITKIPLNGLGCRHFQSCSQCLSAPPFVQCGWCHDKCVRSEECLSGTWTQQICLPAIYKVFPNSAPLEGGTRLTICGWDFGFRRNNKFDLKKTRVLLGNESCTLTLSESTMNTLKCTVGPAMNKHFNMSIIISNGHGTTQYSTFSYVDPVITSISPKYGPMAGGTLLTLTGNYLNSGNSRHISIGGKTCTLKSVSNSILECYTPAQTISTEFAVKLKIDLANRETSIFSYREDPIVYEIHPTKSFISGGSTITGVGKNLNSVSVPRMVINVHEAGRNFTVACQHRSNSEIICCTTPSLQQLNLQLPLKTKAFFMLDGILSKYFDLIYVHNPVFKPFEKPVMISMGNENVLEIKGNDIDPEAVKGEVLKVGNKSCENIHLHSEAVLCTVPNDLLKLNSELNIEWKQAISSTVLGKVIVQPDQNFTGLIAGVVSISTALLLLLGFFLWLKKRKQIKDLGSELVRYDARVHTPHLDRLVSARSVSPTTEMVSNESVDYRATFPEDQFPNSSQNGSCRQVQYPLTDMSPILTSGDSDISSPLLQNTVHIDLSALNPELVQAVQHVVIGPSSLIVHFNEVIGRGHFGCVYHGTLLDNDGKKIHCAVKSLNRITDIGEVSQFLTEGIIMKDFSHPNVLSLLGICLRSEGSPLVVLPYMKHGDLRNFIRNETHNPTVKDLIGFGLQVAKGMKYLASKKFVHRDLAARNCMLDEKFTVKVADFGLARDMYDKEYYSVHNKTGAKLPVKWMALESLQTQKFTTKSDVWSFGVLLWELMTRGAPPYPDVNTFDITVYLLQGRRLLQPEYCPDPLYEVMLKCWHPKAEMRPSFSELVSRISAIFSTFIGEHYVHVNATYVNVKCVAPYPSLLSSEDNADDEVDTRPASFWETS
Method in brief: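 Single-point kinase-panel screen at 1 µM test concentration. Specific activity was measured and expressed as percent of the staurosporine control, calculated as (measured specific activity / control specific activity) × 100.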

[20] = biological target: Glycogen synthase kinase-3 beta (Homo sapiens) (UniProt P49841); test: Inhibition of human recombinant GSK3beta using Ulight-CFFKNIVTPRTPPPSQGK-amide as substrate assessed as residual activity at 1 uM after 90 mins relative to staurosporine; method in brief: as §2
Chain of Glycogen synthase kinase-3 beta (Homo sapiens) (P49841 whole entry, looked up): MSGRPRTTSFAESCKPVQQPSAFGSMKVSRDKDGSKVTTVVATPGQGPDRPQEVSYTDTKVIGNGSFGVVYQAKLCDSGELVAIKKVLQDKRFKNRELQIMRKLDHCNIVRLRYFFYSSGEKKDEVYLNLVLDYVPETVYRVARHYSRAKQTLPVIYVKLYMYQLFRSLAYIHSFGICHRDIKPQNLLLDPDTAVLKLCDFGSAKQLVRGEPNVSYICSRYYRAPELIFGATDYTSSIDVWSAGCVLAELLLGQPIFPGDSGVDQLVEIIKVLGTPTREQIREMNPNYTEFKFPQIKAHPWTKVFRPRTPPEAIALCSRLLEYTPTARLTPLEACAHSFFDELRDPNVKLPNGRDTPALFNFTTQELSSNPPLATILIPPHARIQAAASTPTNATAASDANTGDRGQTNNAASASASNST

[21] = biological target: Serine/threonine-protein kinase MARK1 (Homo sapiens) (UniProt Q9P0L2); test: Inhibition of human recombinant MARK1 using Ulight-RRRSLLE as substrate assessed as residual activity at 1 uM after 30 mins relative to staurosporine; method in brief: as §2
[22] = biological target: Mitogen-activated protein kinase 1 (Homo sapiens) (UniProt P28482); test: Inhibition of human recombinant ERK2 expressed in Escherichia coli using Ulight-CFFKNIVTPRTPPPSQGK-amide as substrate assessed as residual activity at 1 uM after 15 mins relative to staurosporine; method in brief: as §2
Chain of Mitogen-activated protein kinase 1 (Homo sapiens) (P28482 whole entry): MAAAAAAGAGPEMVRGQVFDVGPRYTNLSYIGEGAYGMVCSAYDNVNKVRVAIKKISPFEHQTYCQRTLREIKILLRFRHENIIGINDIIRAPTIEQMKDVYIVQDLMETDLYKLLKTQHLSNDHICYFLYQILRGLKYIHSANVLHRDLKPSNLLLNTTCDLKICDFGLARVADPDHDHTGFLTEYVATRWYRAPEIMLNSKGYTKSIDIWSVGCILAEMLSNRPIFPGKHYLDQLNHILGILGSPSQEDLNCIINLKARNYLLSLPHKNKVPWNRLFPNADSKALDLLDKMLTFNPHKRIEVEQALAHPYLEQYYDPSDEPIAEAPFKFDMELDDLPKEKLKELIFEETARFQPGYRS

[23] = biological target: 3-phosphoinositide-dependent protein kinase 1 (Homo sapiens) (UniProt O15530); test: Inhibition of human recombinant PDK1 expressed in insect cells using Ulight-FLGFTYVAP as substrate assessed as residual activity at 1 uM after 90 mins relative to staurosporine; method in brief: as §2
Chain of 3-phosphoinositide-dependent protein kinase 1 (Homo sapiens) (O15530 whole entry): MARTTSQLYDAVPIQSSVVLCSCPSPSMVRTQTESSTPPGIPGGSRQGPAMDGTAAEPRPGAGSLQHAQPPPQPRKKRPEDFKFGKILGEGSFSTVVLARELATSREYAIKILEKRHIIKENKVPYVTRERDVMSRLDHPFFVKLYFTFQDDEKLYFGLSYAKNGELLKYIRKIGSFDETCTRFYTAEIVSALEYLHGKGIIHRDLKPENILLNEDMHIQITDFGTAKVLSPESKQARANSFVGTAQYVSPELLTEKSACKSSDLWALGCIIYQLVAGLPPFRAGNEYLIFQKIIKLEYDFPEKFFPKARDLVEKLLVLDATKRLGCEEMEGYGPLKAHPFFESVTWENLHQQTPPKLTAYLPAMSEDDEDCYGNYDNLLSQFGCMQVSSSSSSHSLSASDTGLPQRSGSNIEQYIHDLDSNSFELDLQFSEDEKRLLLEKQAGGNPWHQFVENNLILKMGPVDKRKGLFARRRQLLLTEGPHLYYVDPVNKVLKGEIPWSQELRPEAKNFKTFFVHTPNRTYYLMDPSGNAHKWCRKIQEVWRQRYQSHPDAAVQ

[24] = biological target: Serine/threonine-protein kinase Chk1 (Homo sapiens) (UniProt O14757); test: Inhibition of human recombinant CHK1 expressed in insect cells using CKRREILSRRPSYRK as substrate assessed as residual activity at 1 uM after 30 mins relative to staurosporine; method in brief: as §2
[25] = biological target: Ephrin type-B receptor 4 (Homo sapiens) (UniProt P54760); test: Inhibition of human recombinant EPHB4 expressed in insect cells using Ulight-TK peptide as substrate assessed as residual activity at 1 uM after 90 mins relative to staurosporine; method in brief: as §2
[26] = biological target: Fibroblast growth factor receptor 3 (Homo sapiens) (UniProt P22607); test: Inhibition of human recombinant FGFR3 using Ulight-CAGAGAIETDKEYYTVKD as substrate assessed as residual activity at 1 uM after 90 mins relative to staurosporine; method in brief: as §2
[27] = biological target: Serine/threonine-protein kinase Sgk1 (Homo sapiens) (UniProt O00141); test: Inhibition of human recombinant SGK1 using Ulight-RRRSLLE as substrate assessed as residual activity at 1 uM after 30 mins relative to staurosporine; method in brief: as §2
Chain of Serine/threonine-protein kinase Sgk1 (Homo sapiens) (O00141 whole entry): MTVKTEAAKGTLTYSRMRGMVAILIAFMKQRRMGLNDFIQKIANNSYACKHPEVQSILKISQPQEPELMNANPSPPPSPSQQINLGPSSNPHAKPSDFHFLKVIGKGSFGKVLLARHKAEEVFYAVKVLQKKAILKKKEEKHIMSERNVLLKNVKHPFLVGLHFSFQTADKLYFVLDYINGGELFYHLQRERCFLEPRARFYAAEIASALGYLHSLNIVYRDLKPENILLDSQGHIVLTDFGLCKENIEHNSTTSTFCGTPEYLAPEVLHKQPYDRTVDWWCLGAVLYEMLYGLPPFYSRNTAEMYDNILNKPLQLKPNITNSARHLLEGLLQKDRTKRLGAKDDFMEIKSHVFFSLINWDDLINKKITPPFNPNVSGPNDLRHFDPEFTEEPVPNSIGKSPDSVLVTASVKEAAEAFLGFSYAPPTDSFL

H4 [28] = test: Cytotoxicity against human H4 cells at 160 uM; type: cell-based; conditions: h4, 160 µM; method in brief: as §1
H4 [29] = test: Cytotoxicity against human H4 cells at 20 uM; type: cell-based; conditions: h4, 20 µM; method in brief: as §1
H4 [30] = test: Cytotoxicity against human H4 cells at 10 uM; type: cell-based; conditions: h4, 10 µM; method in brief: as §1

Structure (SMILES): CCN(CC)CCOc1ccc(/C=C2\C(=O)Nc3ccc(Cl)cc32)cc1OC
- Activity (H4 [1]): Toxic
- pIC50 (Gamma-secretase): 4.94

Structure (SMILES): COc1cc(/C=C2\C(=O)Nc3ccc(Cl)cc32)ccc1-n1cnc(C)c1
- Activity (H4 [2]): Toxic
- pIC50 (Gamma-secretase): 5.17

Structure (SMILES): COc1ccc(/C=C2\C(=O)Nc3ccc(Cl)cc32)cc1
- Activity (H4 [1]): Non-toxic
- pIC50 (Gamma-secretase): < 4.40

Structure (SMILES): O=C1Nc2ccc(Cl)cc2/C1=C/c1ccc(OCCCc2nnn[nH]2)cc1
- Activity (H4 [1]): Toxic
- pIC50 (Gamma-secretase): 4.75

Structure (SMILES): COC(=O)c1ccc(COc2ccc(/C=C3\C(=O)Nc4ccc(Cl)cc43)cc2)cc1
- Activity (H4 [1]): Non-toxic
- pIC50 (Gamma-secretase): 4.41

Structure (SMILES): CCN(CC)CCOc1ccc(/C=C2\C(=O)Nc3ccc(Cl)cc32)cc1
- Activity [3]: 99.4%
- Activity [4]: 14.7%
- Activity [5]: 100%
- Activity [6]: 93.5%
- Activity [7]: 101%
- Activity [8]: 101%
- Activity [9]: 67.3%
- Activity [10]: 100%
- Ratio IC50 (H4 [11]): 1000
- Activity [12]: 102%
- Activity [13]: 101%
- Activity (Homo sapiens): 98.7%
- Activity [14]: 99.6%
- Activity [15]: 104%
- Activity [16]: 104%
- Activity [17]: 107%
- Activity (Danio rerio): Toxic
- Activity [18]: 104%
- Activity [19]: 97.2%
- Activity [20]: 97%
- pIC50 (Gamma-secretase): 4.75
- Activity [21]: 99.6%
- Activity [22]: 101%
- Activity [23]: 107%
- Activity [24]: 95.8%
- Activity [25]: 102%
- Activity [26]: 92.9%
- Activity [27]: 96%

Structure (SMILES): CN(C)c1ccc(/N=N/c2ccc(/C=C3\C(=O)Nc4ccccc43)cc2)cc1
- Activity (H4 [2]): Non-toxic
- pIC50 (Gamma-secretase): < 4.10

Structure (SMILES): COc1cc(/C=C2\C(=O)Nc3ccc(Cl)cc32)ccc1OCCCC#N
- Activity (H4 [28]): Non-toxic
- pIC50 (Gamma-secretase): < 3.80

Structure (SMILES): N#Cc1ccc(COc2ccc(/C=C3\C(=O)Nc4ccc(Cl)cc43)cc2)cc1
- Activity (H4 [1]): Non-toxic
- pIC50 (Gamma-secretase): 4.56

Structure (SMILES): CCCCOc1ccc(/C=C2\C(=O)Nc3ccc(Cl)cc32)cc1
- Activity (H4 [1]): Non-toxic
- pIC50 (Gamma-secretase): < 4.40

Structure (SMILES): O=C1Nc2ccc(Cl)cc2/C1=C/c1ccc(OCCCCl)cc1
- Activity (H4 [1]): Toxic
- pIC50 (Gamma-secretase): 5.33

Structure (SMILES): COc1cc(/C=C2\C(=O)Nc3ccc(Cl)cc32)ccc1S(C)(=O)=O
- Activity (H4 [29]): Toxic
- pIC50 (Gamma-secretase): 5.14

Structure (SMILES): N#CCCCOc1ccc(/C=C2\C(=O)Nc3ccc(Cl)cc32)cc1
- Activity (H4 [1]): Toxic
- pIC50 (Gamma-secretase): < 4.40

Structure (SMILES): O=C1Nc2ccc(Cl)cc2/C1=C/c1ccc(O)cc1
- Activity (H4 [1]): Non-toxic
- pIC50 (Gamma-secretase): 4.32

Structure (SMILES): Cc1cn(-c2ccc(Oc3ccc(/C=C4\C(=O)Nc5ccc(Cl)cc54)cc3)cc2)cn1
- Activity (H4 [30]): Toxic
- pIC50 (Gamma-secretase): 5.27

Structure (SMILES): Cn1c2ccccc2c2cc(/C=C3\C(=O)Nc4ccc(Cl)cc43)ccc21
- Activity (H4 [2]): Non-toxic
- pIC50 (Gamma-secretase): 4.70

Structure (SMILES): O=C1Nc2ccc(Cl)cc2/C1=C/c1ccc(OCCN2CCOCC2)cc1
- Activity (H4 [1]): Non-toxic
- pIC50 (Gamma-secretase): 4.95

Structure (SMILES): N#Cc1cccc(COc2ccc(/C=C3\C(=O)Nc4ccc(Cl)cc43)cc2)c1
- Activity (H4 [1]): Non-toxic
- pIC50 (Gamma-secretase): < 4.40

Structure (SMILES): O=C1Nc2ccc(Cl)cc2/C1=C/c1cc(Br)c(O)c(Br)c1
- Activity (H4 [1]): Non-toxic
- pIC50 (Gamma-secretase): 4.82

Structure (SMILES): COc1cc(OCCN(C)C)ccc1/C=C1\C(=O)Nc2ccc(Cl)cc21
- Activity (H4 [1]): Non-toxic
- pIC50 (Gamma-secretase): 5.00

Structure (SMILES): CN(C)CCOc1ccc(/C=C2\C(=O)Nc3ccc(Cl)cc32)cc1
- Activity (H4 [1]): Non-toxic
- pIC50 (Gamma-secretase): 5.12

Structure (SMILES): Cn1c2ccccc2c2cc(/C=C3\C(=O)Nc4ccccc43)ccc21
- Activity (H4 [2]): Toxic
- pIC50 (Gamma-secretase): 4.56

Structure (SMILES): COc1cc(/C=C2\C(=O)Nc3ccc(Cl)cc32)ccc1OCCN(C)C
- Activity (H4 [1]): Toxic
- pIC50 (Gamma-secretase): 4.94
